Test results reported in ChEMBL document CHEMBL1140989, “Synthesis, penetrability and intracellular targeting of fluorescein-tagged peptoids and peptide-peptoid hybrids” (Bioorg Med Chem, 2009).
Square brackets hold non-standard residues; d marks the D form. Peptide text beside a SMILES is read from it. * marks the point of attachment. X1 = O=C(O)c1cc(C(=O)*)ccc1-c1c2ccc(=O)cc-2oc2cc(O)ccc12; Gly(N-(CH2)6NH2) = NCCCCCCNCC(=O)O; Ahx = NCCCCCC(=O)O

Key:
Assay type in all cases: cell-based
HeLa = assay: Cytotoxicity against human HeLa cells after 24 hrs by MTT assay
Summary of the method: (§1)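 Cells kept in 10 µM peptoid in medium. Viability read by MTT 24 h after compound addition, absorbance at 570 nm.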

K562 = assay: Cytotoxicity against human K562 cells after 24 hrs by MTT assay; conditions: k562, 24 h; summary of the method: as §1
L929 = assay: Cytotoxicity against mouse L929 cells after 24 hrs by MTT assay; conditions: l929, 24 h; summary of the method: as §1

Measured: Activity

NCCCCCCN(CC(N)=O)C(=O)CN(CCCCCCN)C(=O)CN(CCCCCCN)C(=O)CN(CCCCCCN)C(=O)CN(CCCCCCN)C(=O)CCCCCNC(=O)c1ccc(-c2c3ccc(=O)cc-3oc3cc(O)ccc23)c(C(=O)O)c1
Non-toxic: all assays above

NCCCCCCN(CC(N)=O)C(=O)CN(CCCCCCN)C(=O)CN(CCCCCCN)C(=O)CCCCCNC(=O)c1ccc(-c2c3ccc(=O)cc-3oc3cc(O)ccc23)c(C(=O)O)c1
Non-toxic: all assays above

NCCCCCCN(CC(N)=O)C(=O)CN(CCCCCCN)C(=O)CN(CCCCCCN)C(=O)CN(CCCCCCN)C(=O)CN(CCCCCCN)C(=O)CN(CCCCCCN)C(=O)CN(CCCCCCN)C(=O)CCCCCNC(=O)c1ccc(-c2c3ccc(=O)cc-3oc3cc(O)ccc23)c(C(=O)O)c1 ({X1-Ahx}-[Gly(N-(CH2)6NH2)][Gly(N-(CH2)6NH2)][Gly(N-(CH2)6NH2)][Gly(N-(CH2)6NH2)][Gly(N-(CH2)6NH2)][Gly(N-(CH2)6NH2)][Gly(N-(CH2)6NH2)]-NH2)
Non-toxic: all assays above

NCCCCCCN(CC(N)=O)C(=O)CCCCCNC(=O)c1ccc(-c2c3ccc(=O)cc-3oc3cc(O)ccc23)c(C(=O)O)c1
Non-toxic: all assays above
